The record followed here is ChEMBL document CHEMBL3603808, “Discovery and structure of a new inhibitor scaffold of the autophagy initiating kinase ULK1” (Bioorg Med Chem, 2015).

Activity calls are given as the source filed them. The rule behind the calls is not given here. Bounds are passed on as bounds.

The target in assay [1] is Glycogen synthase kinase-3 beta (Homo sapiens) (UniProt P49841). Nature of the assay: Inhibition of GSK3beta (unknown origin) at 250 nM by radioactive filter-binding assay. The method, boiled down: (§1)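 Panel profiling of one compound against 50 kinases, carried out in duplicate at the International Centre for Protein Kinase Profiling. Radioactive filter-binding format.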

For assay [2], the target named is Dual specificity tyrosine-phosphorylation-regulated kinase 1A (Homo sapiens) (UniProt Q13627). Nature of the assay: Inhibition of DYRK1A (unknown origin) at 250 nM by radioactive filter-binding assay. In outline: as §1
The target of assay [3] is Tyrosine-protein kinase BTK (Homo sapiens) (UniProt Q06187). As to the kind of experiment: Inhibition of BTK (unknown origin) at 250 nM by radioactive filter-binding assay. In outline:
as §1

In assay [4] the target is Calcium/calmodulin-dependent protein kinase kinase 2 (Homo sapiens) (UniProt Q96RR4). Nature of the assay: Inhibition of CAMKKB (unknown origin) at 250 nM by radioactive filter-binding assay. The method, boiled down: as §1
In assay [5] the target is Serine/threonine-protein kinase 3 (Homo sapiens) (UniProt Q13188). Nature of the assay: Inhibition of MST2 (unknown origin) at 250 nM by radioactive filter-binding assay. The method, boiled down: as §1
The target in assay [6] is Insulin-like growth factor 1 receptor (Homo sapiens) (UniProt P08069). As to the kind of experiment: Inhibition of IGF1R (unknown origin) at 250 nM by radioactive filter-binding assay. In outline:
as §1

In assay [7] the target is Tyrosine-protein kinase Lck (Homo sapiens) (UniProt P06239). Nature of the assay: Inhibition of LCK (unknown origin) at 250 nM by radioactive filter-binding assay. In outline:
as §1

Assay [8] deals with Serine/threonine-protein kinase D1 (Homo sapiens) (UniProt Q15139). As to the kind of experiment: Inhibition of PKD1 (unknown origin) at 250 nM by radioactive filter-binding assay. In outline:
as §1

For assay [9], the target named is Casein kinase I isoform delta (Homo sapiens) (UniProt P48730). Nature of the assay: Inhibition of CK1delta (unknown origin) at 250 nM by radioactive filter-binding assay. The method, boiled down:
as §1

The target of assay [10] is Serine/threonine-protein kinase TBK1 (Homo sapiens) (UniProt Q9UHD2). Nature of the assay: Inhibition of TBK1 (unknown origin) at 250 nM by radioactive filter-binding assay. The method, boiled down: as §1
Assay [11] has as its target Tyrosine-protein kinase JAK2 (Homo sapiens) (UniProt O60674). Nature of the assay: Inhibition of JAK2 (unknown origin) at 250 nM by radioactive filter-binding assay. In outline: as §1
In assay [12] the target is Receptor-interacting serine/threonine-protein kinase 2 (Homo sapiens) (UniProt O43353). Nature of the assay: Inhibition of RIPK2 (unknown origin) at 250 nM by radioactive filter-binding assay. In outline:
as §1

Assay [13] concerns the target Ribosomal protein S6 kinase alpha-1 (Homo sapiens) (UniProt Q15418). As to the kind of experiment: Inhibition of RSK1 (unknown origin) at 250 nM by radioactive filter-binding assay. The method, boiled down: as §1
The target in assay [14] is Serine/threonine-protein kinase Chk2 (Homo sapiens) (UniProt O96017). Nature of the assay: Inhibition of CHK2 (unknown origin) at 250 nM by radioactive filter-binding assay. The method, boiled down: as §1
Assay [15] has as its target High affinity nerve growth factor receptor (Homo sapiens) (UniProt P04629). As to the kind of experiment: Inhibition of TRKA (unknown origin) at 250 nM by radioactive filter-binding assay. In outline:
as §1

Assay [16] has as its target SRSF protein kinase 1 (Homo sapiens) (UniProt Q96SB4). As to the kind of experiment: Inhibition of SRPK1 (unknown origin) at 250 nM by radioactive filter-binding assay. In outline:
as §1

Assay [17] concerns the target Serine/threonine-protein kinase N2 (Homo sapiens) (UniProt Q16513). Nature of the assay: Inhibition of PRK2 (unknown origin) at 250 nM by radioactive filter-binding assay. The method, boiled down: as §1
Assay [18] addresses Vascular endothelial growth factor receptor (Homo sapiens) (UniProt P17948+P35916+P35968). Nature of the assay: Inhibition of VEGFR (unknown origin) at 250 nM by radioactive filter-binding assay. The assay is classed as protein assay. The method, boiled down: as §1
Assay [19] has as its target MAP/microtubule affinity-regulating kinase 3 (Homo sapiens) (UniProt P27448). Nature of the assay: Inhibition of MARK3 (unknown origin) at 2 uM by radioactive filter-binding assay. The method, boiled down:
as §1

The target of assay [20] is Serine/threonine-protein kinase PAK 4 (Homo sapiens) (UniProt O96013). As to the kind of experiment: Inhibition of PAK4 (unknown origin) at 2 uM by radioactive filter-binding assay. In outline:
as §1

Assay [21] addresses Serine/threonine-protein kinase D1 (Homo sapiens) (UniProt Q15139). Nature of the assay: Inhibition of PKD1 (unknown origin) at 2 uM by radioactive filter-binding assay. In outline: as §1
Assay [22] deals with Serine/threonine-protein kinase TBK1 (Homo sapiens) (UniProt Q9UHD2). Nature of the assay: Inhibition of TBK1 (unknown origin) at 2 uM by radioactive filter-binding assay. In outline:
as §1

In assay [23] the target is Calcium/calmodulin-dependent protein kinase kinase 2 (Homo sapiens) (UniProt Q96RR4). As to the kind of experiment: Inhibition of CAMKKB (unknown origin) at 2 uM by radioactive filter-binding assay. In outline: as §1
Assay [24] deals with Interleukin-1 receptor-associated kinase 4 (Homo sapiens) (UniProt Q9NWZ3). Nature of the assay: Inhibition of IRAK4 (unknown origin) at 2 uM by radioactive filter-binding assay. In outline:
as §1

Assay [25] has as its target High affinity nerve growth factor receptor (Homo sapiens) (UniProt P04629). As to the kind of experiment: Inhibition of TRKA (unknown origin) at 2 uM by radioactive filter-binding assay. In outline:
as §1

Assay [26] deals with Tyrosine-protein kinase SYK (Homo sapiens) (UniProt P43405). Nature of the assay: Inhibition of SYK (unknown origin) at 2 uM by radioactive filter-binding assay. The method, boiled down:
as §1

For a further assay, the system named is HeLa. Nature of the assay: Inhibition of autophagy in human HeLa cells assessed as induction of LC3-I protein accumulation at 4 uM incubated for 24 hrs by immunoblotting method. The assay is classed as functional, cell-based. In outline:
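HeLa cells were grown in DMEM with 10% FBS to about 50% confluency, then given 4 µM compound or DMSO for 24 h. Cold-PBS wash, lysis in TBS pH 7.6 with 1% Triton-X, 0.2% SDS and protease/phosphatase inhibitors. Lysates were protein-normalized and immunoblotted for LC3-I/LC3-II, with actin as loading control.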

In assay [27] the target is Mitogen-activated protein kinase kinase kinase 7 (Homo sapiens) (UniProt O43318). As to the kind of experiment: Inhibition of TAK1 (unknown origin) at 2 uM by radioactive filter-binding assay. In outline: as §1
Assay [28] concerns the target Tyrosine-protein kinase JAK2 (Homo sapiens) (UniProt O60674). Nature of the assay: Inhibition of JAK2 (unknown origin) at 2 uM by radioactive filter-binding assay. In outline:
as §1

The target of assay [29] is AMP-activated protein kinase, AMPK (Homo sapiens) (UniProt P54646+O43741+P54619+Q9UGJ0+Q9Y478+Q13131+Q9UGI9). Nature of the assay: Inhibition of AMPK (unknown origin) at 2 uM by radioactive filter-binding assay. The assay is classed as protein-complex assay. The method, boiled down:
as §1

Sequence of Calcium/calmodulin-dependent protein kinase kinase 2 (Homo sapiens) (Q96RR4 2-588 limits assumed): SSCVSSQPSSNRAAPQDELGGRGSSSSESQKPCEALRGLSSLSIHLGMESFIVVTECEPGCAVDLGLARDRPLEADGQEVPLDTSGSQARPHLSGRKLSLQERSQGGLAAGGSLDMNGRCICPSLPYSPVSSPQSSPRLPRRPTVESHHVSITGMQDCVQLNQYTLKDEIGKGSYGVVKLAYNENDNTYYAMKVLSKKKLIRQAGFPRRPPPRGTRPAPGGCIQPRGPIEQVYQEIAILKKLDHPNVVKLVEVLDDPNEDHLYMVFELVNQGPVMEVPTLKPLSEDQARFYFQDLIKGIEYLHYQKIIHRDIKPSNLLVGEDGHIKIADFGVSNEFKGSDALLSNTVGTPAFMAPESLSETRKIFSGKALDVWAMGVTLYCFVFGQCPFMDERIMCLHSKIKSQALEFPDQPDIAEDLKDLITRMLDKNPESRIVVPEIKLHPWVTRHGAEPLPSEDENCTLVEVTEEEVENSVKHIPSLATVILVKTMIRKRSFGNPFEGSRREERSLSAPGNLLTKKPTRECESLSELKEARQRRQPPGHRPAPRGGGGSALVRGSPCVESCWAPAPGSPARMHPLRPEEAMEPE
Sequence of Serine/threonine-protein kinase D1 (Homo sapiens) (Q15139 whole entry): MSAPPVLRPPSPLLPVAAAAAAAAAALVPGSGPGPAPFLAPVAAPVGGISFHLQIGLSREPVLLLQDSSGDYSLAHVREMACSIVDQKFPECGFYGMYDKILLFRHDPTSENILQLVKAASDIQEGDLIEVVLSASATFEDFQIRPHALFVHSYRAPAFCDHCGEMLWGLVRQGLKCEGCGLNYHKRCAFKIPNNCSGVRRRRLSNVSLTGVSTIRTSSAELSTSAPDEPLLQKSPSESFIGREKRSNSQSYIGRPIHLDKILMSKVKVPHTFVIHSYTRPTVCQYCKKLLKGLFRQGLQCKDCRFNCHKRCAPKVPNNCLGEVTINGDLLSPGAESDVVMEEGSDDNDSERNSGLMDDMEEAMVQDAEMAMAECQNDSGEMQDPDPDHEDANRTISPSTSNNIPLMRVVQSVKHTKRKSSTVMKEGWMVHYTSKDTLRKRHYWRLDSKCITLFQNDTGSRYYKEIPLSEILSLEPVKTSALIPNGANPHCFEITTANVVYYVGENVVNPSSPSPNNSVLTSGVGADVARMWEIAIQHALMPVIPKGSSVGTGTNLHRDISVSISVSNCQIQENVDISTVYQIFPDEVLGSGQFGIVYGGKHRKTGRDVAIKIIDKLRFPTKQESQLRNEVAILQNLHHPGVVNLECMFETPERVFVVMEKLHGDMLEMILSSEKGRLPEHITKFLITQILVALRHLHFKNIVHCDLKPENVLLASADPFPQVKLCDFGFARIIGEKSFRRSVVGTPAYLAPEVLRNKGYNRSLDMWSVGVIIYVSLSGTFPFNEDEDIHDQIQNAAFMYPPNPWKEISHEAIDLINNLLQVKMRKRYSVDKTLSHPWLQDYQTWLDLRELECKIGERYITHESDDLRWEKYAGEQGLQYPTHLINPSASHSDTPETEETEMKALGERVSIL
Sequence of High affinity nerve growth factor receptor (Homo sapiens) (P04629 33-796 limits assumed): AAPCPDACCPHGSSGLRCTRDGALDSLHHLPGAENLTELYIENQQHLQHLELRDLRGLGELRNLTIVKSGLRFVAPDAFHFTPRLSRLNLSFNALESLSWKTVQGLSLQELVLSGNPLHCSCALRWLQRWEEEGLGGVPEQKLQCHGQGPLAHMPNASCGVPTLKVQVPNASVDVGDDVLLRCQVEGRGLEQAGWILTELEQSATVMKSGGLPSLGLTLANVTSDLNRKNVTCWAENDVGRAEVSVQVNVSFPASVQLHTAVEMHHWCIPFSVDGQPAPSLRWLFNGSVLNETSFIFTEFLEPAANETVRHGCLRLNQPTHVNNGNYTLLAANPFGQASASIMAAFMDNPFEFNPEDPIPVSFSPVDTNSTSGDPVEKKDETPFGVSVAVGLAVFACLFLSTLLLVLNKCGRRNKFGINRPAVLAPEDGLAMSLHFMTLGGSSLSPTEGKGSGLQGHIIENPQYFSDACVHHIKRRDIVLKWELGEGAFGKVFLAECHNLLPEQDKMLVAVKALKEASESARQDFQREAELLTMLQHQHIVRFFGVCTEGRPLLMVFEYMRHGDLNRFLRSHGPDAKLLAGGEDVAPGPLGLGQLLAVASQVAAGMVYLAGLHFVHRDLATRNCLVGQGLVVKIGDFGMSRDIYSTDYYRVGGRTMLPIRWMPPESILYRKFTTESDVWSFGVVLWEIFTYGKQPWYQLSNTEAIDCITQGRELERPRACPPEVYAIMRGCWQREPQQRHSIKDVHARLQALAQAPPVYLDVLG
Sequence of Tyrosine-protein kinase JAK2 (Homo sapiens) (O60674 whole entry): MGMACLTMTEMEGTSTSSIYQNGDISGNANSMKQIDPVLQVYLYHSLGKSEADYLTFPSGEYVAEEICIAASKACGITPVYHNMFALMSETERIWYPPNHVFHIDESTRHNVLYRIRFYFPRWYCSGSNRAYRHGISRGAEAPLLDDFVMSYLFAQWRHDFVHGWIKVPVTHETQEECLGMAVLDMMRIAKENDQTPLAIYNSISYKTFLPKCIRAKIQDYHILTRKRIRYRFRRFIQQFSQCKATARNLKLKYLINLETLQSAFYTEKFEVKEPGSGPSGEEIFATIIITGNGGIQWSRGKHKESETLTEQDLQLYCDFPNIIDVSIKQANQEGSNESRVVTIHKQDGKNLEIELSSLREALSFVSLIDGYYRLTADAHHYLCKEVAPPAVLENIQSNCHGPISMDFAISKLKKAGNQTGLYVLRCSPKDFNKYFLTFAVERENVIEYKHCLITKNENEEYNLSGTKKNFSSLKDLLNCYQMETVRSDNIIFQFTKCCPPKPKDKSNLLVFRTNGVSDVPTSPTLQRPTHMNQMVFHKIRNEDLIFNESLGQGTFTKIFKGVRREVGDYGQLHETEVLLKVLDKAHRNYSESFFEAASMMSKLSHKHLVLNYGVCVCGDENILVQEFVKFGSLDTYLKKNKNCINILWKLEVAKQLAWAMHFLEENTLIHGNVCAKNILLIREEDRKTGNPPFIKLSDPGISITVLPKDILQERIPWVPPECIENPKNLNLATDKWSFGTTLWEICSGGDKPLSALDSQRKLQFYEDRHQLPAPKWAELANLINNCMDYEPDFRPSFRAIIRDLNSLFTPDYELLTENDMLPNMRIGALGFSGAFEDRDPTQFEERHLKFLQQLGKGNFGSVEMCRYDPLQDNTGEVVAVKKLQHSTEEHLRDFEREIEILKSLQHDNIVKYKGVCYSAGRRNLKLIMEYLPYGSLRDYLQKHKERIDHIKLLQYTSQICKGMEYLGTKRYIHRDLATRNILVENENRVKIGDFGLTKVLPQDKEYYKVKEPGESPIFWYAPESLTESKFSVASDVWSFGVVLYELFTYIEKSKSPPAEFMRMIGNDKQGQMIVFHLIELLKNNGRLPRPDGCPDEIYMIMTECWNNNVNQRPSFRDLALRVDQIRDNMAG
Sequence of Serine/threonine-protein kinase TBK1 (Homo sapiens) (Q9UHD2 whole entry): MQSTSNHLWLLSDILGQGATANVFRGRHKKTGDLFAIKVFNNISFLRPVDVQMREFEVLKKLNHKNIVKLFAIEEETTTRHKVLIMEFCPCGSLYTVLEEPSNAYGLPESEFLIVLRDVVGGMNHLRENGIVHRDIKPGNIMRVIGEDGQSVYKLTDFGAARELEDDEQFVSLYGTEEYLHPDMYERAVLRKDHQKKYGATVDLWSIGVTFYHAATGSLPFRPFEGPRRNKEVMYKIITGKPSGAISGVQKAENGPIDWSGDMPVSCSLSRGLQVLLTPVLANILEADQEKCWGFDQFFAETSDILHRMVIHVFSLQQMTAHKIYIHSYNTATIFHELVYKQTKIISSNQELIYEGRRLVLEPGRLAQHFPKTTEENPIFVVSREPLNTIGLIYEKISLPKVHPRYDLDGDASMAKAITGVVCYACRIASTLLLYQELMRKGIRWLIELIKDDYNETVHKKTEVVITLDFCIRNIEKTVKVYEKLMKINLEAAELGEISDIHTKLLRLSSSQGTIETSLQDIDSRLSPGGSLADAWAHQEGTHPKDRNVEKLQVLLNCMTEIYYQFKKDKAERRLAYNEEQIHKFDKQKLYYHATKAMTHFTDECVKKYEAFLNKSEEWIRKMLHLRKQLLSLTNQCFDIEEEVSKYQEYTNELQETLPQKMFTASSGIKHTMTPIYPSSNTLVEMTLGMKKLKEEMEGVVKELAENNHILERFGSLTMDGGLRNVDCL
Sequence of Mitogen-activated protein kinase kinase kinase 7 (Homo sapiens) (O43318 whole entry): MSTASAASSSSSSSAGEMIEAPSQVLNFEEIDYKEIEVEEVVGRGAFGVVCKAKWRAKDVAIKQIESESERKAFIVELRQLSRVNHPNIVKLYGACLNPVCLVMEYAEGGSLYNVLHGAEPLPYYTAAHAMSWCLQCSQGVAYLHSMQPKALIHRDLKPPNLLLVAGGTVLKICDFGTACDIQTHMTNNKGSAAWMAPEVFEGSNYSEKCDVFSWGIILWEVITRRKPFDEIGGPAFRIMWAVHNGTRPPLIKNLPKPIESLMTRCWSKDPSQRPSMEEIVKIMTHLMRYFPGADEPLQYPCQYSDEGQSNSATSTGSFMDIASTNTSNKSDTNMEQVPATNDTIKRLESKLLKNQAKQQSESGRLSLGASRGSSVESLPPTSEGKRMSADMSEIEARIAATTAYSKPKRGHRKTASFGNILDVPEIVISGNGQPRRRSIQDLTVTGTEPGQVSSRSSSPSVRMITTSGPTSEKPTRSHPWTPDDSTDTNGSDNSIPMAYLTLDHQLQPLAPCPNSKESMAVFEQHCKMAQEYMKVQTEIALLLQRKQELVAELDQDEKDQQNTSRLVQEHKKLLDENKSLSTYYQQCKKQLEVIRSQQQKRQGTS

Regarding `c1ccc2c(Nc3cc(C4CCC4)[nH]n3)nc(Nc3ccc4[nH]cnc4c3)nc2c1`, the inhibition in assay [1], in assay [2], in assay [3], in [4], in assay [5] and in assay [6] was over 80% in each case. Also, the inhibition in assay [7], in [8], in assay [9], in assay [10], in assay [11] and in [12] was over 80% in each case. Further, the inhibition in assay [13], in assay [14], in [15], in assay [16], in [17] and in [18] was over 80% throughout.
In the case of `NCCCNc1nc(Nc2cccc(NC(=O)N3CCCC3)c2)ncc1I`, the inhibition in [19], in [20], in [21], in [22], in [23] and in assay [24] was over 80% throughout. For the same molecule, the inhibition in [25], in [26], in [27], in assay [28] and in assay [29] was over 80% each time. For the same molecule, in the assay with HeLa, the outcome was Active.
